One assay has as its system PC-3. Briefly: In vitro cytotoxicity against human prostate carcinoma (PC-3) cell line. The format is functional, cell-based. In short, it runs like this: (§1)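 MTT assay on log-phase cells kept at 37 °C, 5% CO2. Seeded at 2.5 × 10³ cells/well; compound added 24 h later as serial PBS dilutions of a 1 × 10⁻⁵ M DMSO stock. Exposure 72 h, then MTT (1 mg/mL in PBS) for 4 h, DMSO solubilization, absorbance at 570 nm. PBS negative control, doxorubicin positive control. At least three experiments; IC50 = concentration reducing growth to 50% of control.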

The test system of another assay is HeLa. As to the kind of experiment: In vitro cytotoxicity against human cervical carcinoma (HeLa) cell line. It counts as functional, cell-based. In short, it runs like this:
as §1

Another assay concerns HT-29. As to the kind of experiment: In vitro cytotoxicity against human colon carcinoma (HT-29) cell line. It counts as functional, cell-based. The gist of the method: as §1
Another assay deals with Mus musculus. Briefly: In vivo antitumor activity in mice infected with HT-29 cells. It counts as functional. The gist of the method: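 HT-29 xenografts: 10⁶ cells/0.1 mL DMEM injected sc into the back of athymic nu/nu mice. At ~0.1 cm³ tumors, randomized to 4 control and 4 treated. Dosing 5 mg/kg ip in sterile 0.9% NaCl, daily for 4 days then 10 days off (14-day cycles), up to 60 days; controls given vehicle. Tumors measured 1–2×/week; V = (Dd²)/2.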

As usually defined, the IC50 is the concentration needed to halve the response being measured. Lower therefore signals inhibition by little substance. For the molecule `CN(CCCN(C)CCN1C(=O)c2cccc3c2c(cc2sccc23)C1=O)CCN1C(=O)c2cccc3c2c(cc2sccc23)C1=O`, the IC50 worked out at 1.42 µM in the assay on PC-3, 0.21 µM in the assay with HeLa and 0.27 µM in the assay on HT-29.

As for `CN(C)CCN1C(=O)c2cccc3c2c(cc2ccoc23)C1=O`, the values for the half-maximal inhibitory concentration (IC50) in the assay on PC-3, in the assay with HeLa and in the assay with HT-29 were 5.58 µM, 4.3 µM and 2.69 µM, respectively.

For `CN(C)CCN1C(=O)c2cccc3c2c(cc2ccsc23)C1=O`, the IC50 with PC-3 amounted to 1.19 µM; in the assay with HeLa, 0.86 µM; in the assay on HT-29 it was 0.75 µM.

`CN(C)CCN1C(=O)c2cccc3c2c(cc2sccc23)C1=O`: the results for the IC50 with PC-3, in the assay with HeLa and with HT-29 were 3.5 µM, 0.8 µM and 1.15 µM, respectively.

`O=C1c2cccc3c2c(cc2ccoc23)C(=O)N1CCNCCCNCCN1C(=O)c2cccc3c2c(cc2ccoc23)C1=O`: the 50% inhibitory concentration (IC50) is 0.5 µM in the assay on PC-3, 0.044 µM in the assay on HeLa and 0.0068 µM with HT-29. The molecule also displayed a Reduction in the assay on Mus musculus of around 80%.

On to `O=C1c2cccc3c2c(cc2occc23)C(=O)N1CCNCCCNCCN1C(=O)c2cccc3c2c(cc2occc23)C1=O`, for which the IC50 in the assay on PC-3 was above 100 µM; in the assay with HeLa, 0.73 µM; in the assay with HT-29, 0.37 µM.

Take `CN(CCCN(C)CCN1C(=O)c2cccc3c2c(cc2ccoc23)C1=O)CCN1C(=O)c2cccc3c2c(cc2ccoc23)C1=O`: the IC50 was determined as 12.6 µM in the assay with PC-3, 2.58 µM with HeLa and 0.71 µM in the assay on HT-29.

Consider `CN(CCCN(C)CCN1C(=O)c2cccc3c2c(cc2ccsc23)C1=O)CCN1C(=O)c2cccc3c2c(cc2ccsc23)C1=O`, for which the IC50 in the assay on PC-3 was 2.5 µM; with HeLa, 0.57 µM; with HT-29 it was 0.39 µM.

Turning to `O=C1c2cccc3c2c(cc2ccsc23)C(=O)N1CCNCCCNCCN1C(=O)c2cccc3c2c(cc2ccsc23)C1=O`, the IC50 came to 0.4 µM with PC-3, 1.04 µM in the assay with HeLa and 1.94 µM in the assay with HT-29.

With `O=C1c2cccc3c2c(cc2sccc23)C(=O)N1CCNCCCNCCN1C(=O)c2cccc3c2c(cc2sccc23)C1=O`, the IC50 in the assay on PC-3 worked out at 0.93 µM; with HeLa, 0.16 µM; in the assay with HT-29, 0.047 µM.

Regarding `CN(C)CCN1C(=O)c2cccc3c2c(cc2occc23)C1=O`, the IC50 with PC-3 was 0.164 µM; in the assay with HeLa, 0.14 µM; with HT-29 it was 0.55 µM.

Values taken from ChEMBL document CHEMBL1148446, “New analogues of amonafide and elinafide, containing aromatic heterocycles: synthesis, antitumor activity, molecular modeling, and DNA binding properties” (J Med Chem, 2004).
